Test results published in ChEMBL document CHEMBL4334444, “Studies of Jatrogossone A as a Reactive Oxygen Species Inducer in Cancer Cellular Models” (J Nat Prod, 2019).
Values belong to the compound of their own block, whether it stands above or below them. Activity calls are given as the source filed them. No cut-off for these calls is given here.

Key:
[1] = tested on: KOPN-8; test: Upregulation of Trx expression in human KOPN8 at 10 uM after 3 to 6 hrs by Western blot analysis; format: functional, cell-based
Outline: (§1)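 Western blot of KOPN-8 or MCF-7 lysates, 30 μg protein per lane on 4–12% Bis-Tris SDS-PAGE and transferred to nitrocellulose. Blots were probed with an oxidative stress defense antibody cocktail (catalase, SOD1, Trx, smooth muscle actin) and tubulin, and detected with IR-dye secondaries on a LI-COR Odyssey.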

[2] = tested on: KOPN-8; test: Upregulation of Trx expression in human KOPN8 at 1 uM after 24 hrs by Western blot analysis; format: functional, cell-based; outline: as §1
[3] = tested on: PBMC; test: Cytotoxicity against human PBMC cells assessed as reduction in cell viability at 0.1 to 250 uM by CellTiter-Glo assay; format: cell-based
Outline: (§2)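 CellTiter-Glo luminescent viability readout. Cells kept at 37 °C under 5% CO2. HMEC primary cells grown in basal medium with growth kit; leukemia lines and murine BCR-ABL (WT, Bax/Bak DKO) cultured per earlier description. Positive controls: staurosporine 25 μM, gambogic acid 10 μM, a toxic quinoline. At least two biological replicates in technical triplicate; luminescence normalized to untreated controls; EC50 computed.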

[4] = tested on: SUP-B15; test: Antiproliferative activity against human SUP-B15 cells assessed as reduction in cell viability at 0.1 to 250 uM by CellTiter-Glo assay; format: functional, cell-based; outline: as §2
[5] = tested on: MCF7; test: Upregulation of Trx expression in human MCF7 at 1 uM after 24 hrs by Western blot analysis; format: functional, cell-based; outline: as §1
[6] = tested on: SUM149PT; test: Antiproliferative activity against human SUM149 cells assessed as reduction in cell viability at 0.1 to 250 uM after 48 hrs by propidium iodide staining based fluorescence assay; format: functional
Outline: (§3)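 MDA-MB-231 and SUM149 seeded at 6 × 10^4 to 2 × 10^5 cells/well, cultured 24 h, then exposed for 48 h. Cells fixed in cold methanol, stained with 0.4% propidium iodide, fluorescence imaged. Viability expressed as percent surviving cells relative to vehicle wells.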

[7] = tested on: KOPN-8; test: Cytotoxicity against human KOPN8 cells assessed as cell viability at 0.75 to 100 uM after 72 hrs in presence of pan caspase inhibitor, Z-VAD-FMK by CellTiter-Glo assay; format: functional, cell-based
[8] = Protein binding in human plasma; format: ADME, cell-free; conditions: read-out: PPB (converted)
[9] = tested on: KOPN-8; test: Cell cycle arrest in human KOPN8 cells assessed as increase in accumulation at G2/M phase at 10 uM incubated for 24 hrs by propidium iodide staining based flow cytometric analysis relative to control; format: functional
Outline: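 KOPN-8 plated at 1.00 × 10^6 cells/plate, held 12 h at 37 °C, treated 24 h at 10 μM; DMSO vehicle and 2 μM staurosporine as controls. Cells fixed in cold methanol, RNase-treated, stained with PI (50 μg/mL); cell-cycle distribution by flow cytometry.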

[10] = tested on: B-ALL; test: Cytotoxicity against BCR-ABL p185-positive human B-ALL cells harboring MCL-1 triple knock out mutant assessed as inhibition of cell viability after 24 hrs by AnnexinV-FITC/propidium iodide staining based flow cytometric analysis; format: functional
[11] = tested on: U2OS; test: Antiproliferative activity against human U2OS assessed as reduction in cell viability at >10 uM by CellTiter-Glo assay; format: functional, cell-based; outline: as §2
[12] = Stability in CH3CN assessed as micheal adduct formation by measuring intact compound incubated for 16 hrs in presence of NAC by LC-MS analysis; format: physicochemical
[13] = tested on: MDA-MB-231; test: Antiproliferative activity against human MDA-MB-231 cells assessed as reduction in cell viability at >10 uM after 48 hrs by propidium iodide staining based fluorescence assay; format: functional; outline: as §3
[14] = Half life in human liver microsomes; format: ADME, Microsome
[15] = tested on: KOPN-8; test: Induction of apoptosis in human KOPN8 cells at 10 uM by Annexin V-FITC and propidium iodide staining based flow cytometry; format: functional, cell-based; conditions: TDE = time-dependent effect
Outline: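 KOPN-8 cells were plated at 1.00 × 10^6 per plate and held 12 h at 37 °C, then treated 24 h; positive control 2 μM staurosporine, vehicle DMSO. Cells were stained with Annexin V-FITC and PI and analysed by flow cytometry (FACSCalibur). Profiles are representative of three independent biological replicates.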

[16] = tested on: MDA-MB-231; test: Induction of ROS colocalization in mitochondria of human MDA-MB-231 cells at 30 uM incubated for 1 hr by CellROX green reagent/mitotracker deep red staining based confocal microscopic method; format: functional, cell-based
Outline: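 MDA-MB-231 plated at 4 × 10^4/well in phenol-red-free medium, 12 h at 37 °C; for rescue, NAC 100 μM pretreatment 0.5 h. Compound 30 μM or DMSO for 1 h, then CellROX green 5 μM final, MitoTracker Deep Red 250 nM, Hoechst 33342 500 nM (0.5 h before imaging). Washed twice, live spinning-disk confocal at 63×; two independent experiments.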

[17] = Stability in DMSO assessed as micheal adduct formation by measuring intact compound incubated for 16 hrs in presence of glutathione by NMR analysis; format: physicochemical
[18] = Stability in DMSO assessed as micheal adduct formation by measuring intact compound incubated for 16 hrs in presence of glutathione by LC-MS analysis; format: physicochemical
[19] = tested on: KOPN-8; test: Antiproliferative activity against human KOPN8 cells assessed as reduction in cell viability at 1 to 10 uM by CellTiter-Glo assay; format: functional, cell-based; outline: as §2
[20] = tested on: B-ALL; test: Antiproliferative activity against mouse B-ALL cells harboring Bax/Bak double knockout mutant assessed as reduction in cell viability at 1 to 10 uM by CellTiter-Glo assay; format: functional, cell-based; outline: as §2
[21] = tested on: KOPN-8; test: Induction of apoptosis in human KOPN8 cells assessed as increase in cleaved PARP 1 level at 1 to 100 uM after 24 hrs by Western blot analysis; format: functional, cell-based
Outline: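 Western blot of KOPN-8 and MCF-7 lysates made in RIPA-type buffer (Tris pH 7.5, Triton X-100, deoxycholate, SDS) with protease and phosphatase inhibitors. 30 μg protein per lane was run on 4–12% Bis-Tris SDS-PAGE and transferred to nitrocellulose. Blots were probed for cleaved caspase-7 and PARP-1 and detected with IR-dye secondaries. Menadione served as positive control: 10 μM in KOPN-8, 30 μM in MCF-7. Blots are representative of three independent experiments.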

[22] = tested on: B-ALL; test: Cytotoxicity against BCR-ABL p185-positive mouse B-ALL cells overexpressing human BFL-1 assessed as inhibition of cell viability after 24 hrs by AnnexinV-FITC/propidium iodide staining based flow cytometric analysis; format: functional
[23] = Stability in DMSO assessed as micheal adduct formation by measuring intact compound incubated for 16 hrs in presence of NAC by NMR analysis; format: physicochemical
[24] = tested on: BJ; test: Cytotoxicity against human BJ cells assessed as cell viability at >100 uM by CellTiter-Glo assay; format: cell-based; outline: as §2
[25] = tested on: PBMC; test: Cytotoxicity against human PBMC cells assessed as cell viability at >100 uM by CellTiter-Glo assay; format: cell-based; outline: as §2
[26] = Stability in DMSO assessed as micheal adduct formation by measuring intact compound incubated for 16 hrs in presence of NAC by LC-MS analysis; format: physicochemical
[27] = tested on: B-ALL; test: Antiproliferative activity against mouse B-ALL cells expressing wild type BCR-ABL assessed as reduction in cell viability at 1 to 10 uM by CellTiter-Glo assay; format: functional, cell-based; outline: as §2

SMILES: CC1=C2CC(C)(C)/C=C/C(=O)/C(C)=C\C3=C[C@H](C)C[C@]3(O2)C1=O [JATROPHONE]
Activity [1]: inactive
Activity [2]: inactive
Activity [3]: Toxic
inhibition [4]: Active
Activity [5]: inactive
inhibition [6]: Active
Activity [7]: inactive

fraction unbound [8]: 0.16
Stability [12]: Stable
half-life [14]: 31 min
Stability [17]: Stable
Stability [18]: Stable
Stability [23]: Stable
Stability [26]: Stable
SMILES: CC(=O)O[C@H]1/C2=C/[C@@H](C)C(=O)C[C@H]3[C@@H](/C=C(\C)C(=O)[C@H]2C[C@H]1C)C3(C)C
Activity [9]: 10%
IC50 [10]: 19.6 µM
inhibition [11]: Active
inhibition [13]: Active
Activity [15]: Tde
Activity [16]: Active
inhibition [19]: Active
inhibition [20]: Active
Activity [21]: Active
IC50 [22]: 4.26 µM
Activity [24]: Non-Toxic
Activity [25]: Non-Toxic
inhibition [27]: Active
